# Measured values gathered from unrelated publications.
Compound,test system,conditions,Cmax
C[C@]12CC[C@H](O)CC1=CC[C@@H]1[C@@H]2CC[C@]2(C)C(n3cnc4ccccc43)=CC[C@@H]12.Cl,"mouse, plasma","oral, 10 mg/kg",10.5 ng/mL
COc1ccc2[nH]cc(CCNc3nccc(Nc4cccc5c4ccn5C)n3)c2c1,"mouse, plasma","oral, 28.6 mg/kg",406 ng/mL
Cc1c(P(=S)(c2ccccc2)c2ccccc2)n2ccccc2[n+]1C/C=C/c1ccccc1.[Br-],"mouse, plasma","intraperitoneal, 10 mg/kg",1500 nM
CCC[C@@](N)(CO)CCc1ccc(OCCCCCC(C)C)cc1,"mouse, plasma","intraperitoneal, 10 mg/kg",1460 nM
CN1CCCCC1Cn1cc(C(=O)c2cc([N+](=O)[O-])ccc2I)c2ccccc21 (racemic),"mouse, plasma","oral, 25 mg/kg",800 ng/mL
N#Cc1c(Oc2cccc(OS(=O)(=O)CCCC(F)(F)F)c2)cccc1C(F)(F)F,"mouse, plasma","oral, 5 mg/kg",172 ng/mL
C[C@]12CC[C@H](n3ccnc3)CC1=CC[C@@H]1[C@@H]2CC[C@]2(C)C(n3cnc4ccccc43)=CC[C@@H]12.Cl,"male CD-1 mouse, plasma","oral, 10 mg/kg",1270 ng/mL
CCCCCCCC(=O)N[C@@H](CCCCN)C(=O)N[C@@H](CCCCN)C(=O)N[C@@H](C)C(=O)N[C@@H](CC(C)C)C(=O)N[C@@H](CCCCN)C(=O)N[C@@H](CC(C)C)C(=O)N[C@@H](C)C(=O)N[C@@H](CCCCN)C(=O)N[C@@H](CCCCN)C(=O)N1CCC[C@H]1C(=O)N[C@@H](CC(C)C)C(=O)N[C@@H](CCCCN)C(=O)N[C@@H](CC(C)C)C(=O)N[C@@H](CC(C)C)C(=O)N[C@@H](CCCCN)C(N)=O,"female CD-1 mouse, blood","intravenous, 1 mg/kg, single dose",441 ng/mL
Cc1cc(C)nc(Nc2ncc(C(=O)NCCc3c(C)[nH]c4ccccc34)cn2)c1,"C57BL/6 mouse, plasma","intraperitoneal, 4.4 mg/kg",191 ng/mL
COc1ncccc1-c1cnn2ccc(N3CCN(C(=O)OC(C)C)CC3)nc12,"mouse, plasma","oral, 10 mg/kg",5200 nM
CN[C@H](CC(C)C)C(=O)N[C@H]1C(=O)N[C@@H](CC(N)=O)C(=O)N[C@H]2C(=O)NC3C(=O)N[C@H](C(=O)N[C@H](C(=O)NCCC[N+](C)(C)C)c4cc(O)cc(O)c4-c4cc3ccc4O)[C@H](O)c3ccc(c(Cl)c3)Oc3cc2cc(c3OC2OC(CO)C(O)[C@H](O)[C@@H]2O[C@H]2CC(C)(NCc3ccc(-c4ccc(Cl)cc4)cc3)[C@H](O)[C@H](C)O2)Oc2ccc(cc2Cl)[C@H]1O (stereo partly drawn),"mouse, plasma","intravenous, 10 mg/kg",14100 ng/mL
NCC(=O)Nc1ccc(-n2nc(C(F)(F)F)cc2-c2ccc3c(ccc4ccccc43)c2)cc1,"mouse, plasma","oral, 80 mg/kg, single dose",2080 ng/mL
